# Data: article PMC4238785 (British Journal of Clinical Pharmacology, 2014)
# Like-named read-outs stand apart in the source and are kept apart here.
# Experiments:
# [1] = assay type: in vivo, human; conditions: for Tmax / Vd/F: male, human, plasma, po
# Procedure, shortened: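 Healthy subjects received a single oral 20 mg test-compound dose with 240 ml water after an overnight fast, continued to 4 h. Period 2, after a 5−7 day washout: CYP3A4 inhibitor 400 mg orally once daily for 7 days, co-dosed on day 5. Plasma was sampled predose–72 h, acidified (citrate, pH 1.5) and run by chiral LC-MS. Ratios: ANOVA (log values, period and subject effects), least-square geometric means, 90% CI.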
# [2] = assay type: in vivo, human
# Procedure, shortened: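 Healthy subjects fasted overnight and received a single oral 30 mg test-compound dose in each of three periods. After a 4-day washout, it was followed 5 min later by 600 mg i.v. inducer over 30 min. Then 600 mg oral inducer daily on days 7–21, co-dosed on day 20. Plasma (predose–48 h) was citric-acid stabilised, extracted with MTBE and run by achiral LC-MS. Ratios: ANOVA of log values, geometric-mean 90% CI.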
# [3] = tested on: CYP3A4; conditions: [14C]-apremilast, in vitro; cited from earlier work
# [4] = tested on: CYP1A2; conditions: [14C]-apremilast, in vitro; cited from earlier work
# [5] = tested on: CYP2A6; conditions: [14C]-apremilast, in vitro; cited from earlier work
# [6] = tested on: MDR1; conditions: in vitro studies, no reference given; cited from earlier work
# [7] = tested on: OATP1B1; conditions: in vitro studies, no reference given; cited from earlier work
# [8] = tested on: OATP1B3; conditions: in vitro studies, no reference given; cited from earlier work
# [9] = cited from earlier work
# [10] = acidic conditions; no reference given; cited from earlier work
# [11] = midazolam with rifampicin; cited from earlier work
# [12] = apremilast 20 mg with ketoconazole 400 mg once daily vs alone
# [13] = apremilast given with ketoconazole vs alone
# [14] = with ketoconazole vs apremilast 20 mg alone, least-square geometric means
# [15] = multiple oral doses of rifampicin vs apremilast alone
# [16] = with i.v. rifampicin vs apremilast 30 mg alone, least-square geometric means
smiles,measurement,setting,value
CCOc1cc(C(CS(C)(=O)=O)N2C(=O)c3cccc(N)c3C2=O)ccc1OC (stereo not drawn) [CC-10055],concentrations in urine,[1]; KETO study,no detectable concentrations
same,overall metabolite to parent ratios in plasma,[1]; KETO study,≤ 5%
CCOc1cc([C@@H](CS(C)(=O)=O)N2C(=O)c3cccc(NC(C)=O)c3C2=O)ccc1OC [apremilast],fraction of apremilast excreted unchanged in the urine,"[1]; KETO study, overall",< 5%
same,CL/F,"[1]; apremilast 20 mg single oral dose alone, n = 18, arithmetic mean (SD)",10.2 (3.5) l h^−1
same,"increase of AUC(0,∞) by ketoconazole",[1]; [12],≈ 36%
same,increase of Cmax by ketoconazole,[1]; [12],5%
same,change in renal clearance,[1]; [13],no meaningful change
same,increase in the percentage of urinary excretion,[1]; [13],approximately 36%
same,Tmax,[1],4 h
same,Vd/F,[1],84 L
same,Tmax,[1]; 20 mg,2.5 h
same,Vd/F,[1]; 20 mg,111 L
same,"AUC(0,∞) Ratio (90% CI)",[1]; [14],"136.4 (126.2, 147.5) %"
same,CL/F Ratio (90% CI),[1]; [14],"73.3 (67.8, 79.2) %"
same,Cmax Ratio (90% CI),[1]; [14],"104.9 (92.2, 119.3) %"
same,Vz/F Ratio (90% CI),[1]; [14],"77.5 (69.8, 86.1) %"
same,t1/2 Ratio (90% CI),[1]; [14],"106.5 (100.3, 112.7) %"
same,increase in Cmax,[2]; after i.v. rifampicin vs apremilast alone,13%
same,CL/F,"[2]; apremilast 30 mg single oral dose alone, n = 21, arithmetic mean (SD)",10.0 (3.02) l h^−1
same,Tmax,"[2]; apremilast 30 mg single oral dose alone, n = 21, median (range)",2.0 (0.5–5.0) h
same,Tmax,"[2]; both, human, plasma, oral",1.25 h
same,Vd/F,"[2]; both, human, plasma, oral",115 L
same,Tmax,"[2]; both, human, plasma, po",1 h
same,Vd/F,"[2]; both, human, plasma, po",342 L
same,half-life,"[2]; both, human, plasma, po",6.31 h
same,Tmax,"[2]; both, human, plasma, po, 30 mg",2 h
same,Vd/F,"[2]; both, human, plasma, po, 30 mg",119 L
same,half-life,"[2]; both, human, plasma, po, 30 mg",8.2 h
same,decrease of Cmax,[2]; [15],approximately 43%
same,"decrease of mean AUC(0,∞)",[2]; [15],≈ 72%
same,increase of apremilast clearance,[2]; [15],≈ 3.6 fold
same,"AUC(0,∞) Ratio (90% CI)",[2]; [16],"95.71 (88.0, 104.1) %"
same,Cmax Ratio (90% CI),[2]; [16],"113.1 (103.2, 123.9) %"
same,rate of metabolism by CYP isoform,[3],high rate
same,rate of metabolism by CYP isoform,[4],lower rates of metabolism
same,rate of metabolism by CYP isoform,[5],lower rates of metabolism
same,transporter substrate,[6],is a MDR1 substrate
same,transporter substrate,[7],not a substrate
same,transporter substrate,[8],not a substrate
same,dose excreted unchanged in urine,[9],3%
same,stability,[10],stable
Cc1ncc2n1-c1ccc(Cl)cc1C(c1ccccc1F)=NC2 [midazolam],exposure relative to administration alone,[11],4%
